Bioassay records from PubChem.
GPR7 antagonist – blocks human GPR7 receptor signaling. inhibition, % at 4.4 µM. P48145. actives 1.1% (n = 290,000). GPR7-expressing cells, fluorescence antagonist assay; in the data active = inhibition above about 16%, passing the limit was not always enough;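 also: cells stimulated with the agonist NPW; 0% = agonist with vehicle and 100% = vehicle without agonist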
Target sequence (P48145 whole entry, looked up): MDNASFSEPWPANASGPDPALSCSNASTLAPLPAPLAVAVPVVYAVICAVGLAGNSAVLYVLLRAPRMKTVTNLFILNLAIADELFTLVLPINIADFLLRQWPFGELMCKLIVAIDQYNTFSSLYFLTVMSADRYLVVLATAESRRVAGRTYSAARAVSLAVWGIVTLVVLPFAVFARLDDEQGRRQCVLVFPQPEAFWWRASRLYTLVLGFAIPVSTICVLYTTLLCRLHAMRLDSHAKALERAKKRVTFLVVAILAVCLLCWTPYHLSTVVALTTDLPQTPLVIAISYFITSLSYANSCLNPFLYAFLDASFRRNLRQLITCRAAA
TAAR1 antag – human TAAR1 antagonism; AID 624466; inhibition, % at 3 µM; CHO RD-HGA16 TAAR1, Fluo-8 calcium fluorescence, antagonist; actives 1.5% (n = 360,000);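 active = inhibition above a per-plate cutoff, the mean inhibition of test compounds on that plate plus 3 SD, cut at about 49% in these data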;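 also: 0% = DMSO plus EC80 beta-PEA response and 100% = DMSO alone without agonist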
Target sequence (Q96RJ0 whole entry, looked up): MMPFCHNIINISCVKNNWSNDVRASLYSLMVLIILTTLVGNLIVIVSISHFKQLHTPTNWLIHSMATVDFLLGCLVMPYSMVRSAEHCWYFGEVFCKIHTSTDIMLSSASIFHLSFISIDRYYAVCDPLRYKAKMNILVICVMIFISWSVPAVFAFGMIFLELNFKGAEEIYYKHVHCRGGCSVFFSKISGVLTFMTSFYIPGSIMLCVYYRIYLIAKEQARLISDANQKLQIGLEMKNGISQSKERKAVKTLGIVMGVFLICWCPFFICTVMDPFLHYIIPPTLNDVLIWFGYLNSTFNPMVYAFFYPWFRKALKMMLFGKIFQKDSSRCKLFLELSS
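Assay system: RD-HGA16 CHO cells with stable hTAAR1 and Gα16 / Reagent: EC80 β-phenethylamine stimulus / Doses: 3 µM, single point / Timing: dye loading 75 min at 37 °C, then 30 min room temperature / Measured by: Fluo-8 intracellular calcium dye fluorescence, real-time kinetic reads / Controls: vehicle wells and EC80 agonist wells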
CHO parental Ca – counter-screen for OX1R antagonists: effect in parental CHO cells. parental CHO-K1, ATP-induced calcium, Fluo-8 fluorescence. inhibition, % at 5.6 µM. actives 0.63% (n = 330,000);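 active = inhibition above that plate's mean sample inhibition plus 3 SD, cut at about 26% in these data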;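 also: 0% = ATP-challenged DMSO wells and 100% = DMSO wells without ATP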
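Assay system: parental CHO cells; Read-out basis: percent inhibition of ATP-evoked calcium rise, normalized to controls; Benchmarks: ATP and no-ATP DMSO wells; Compound dosing: single nominal dose of 5.6 µM per compound; Signal: Fluo-8 calcium dye fluorescence; Also added: ATP as calcium-mobilizing challenge; Repeats: singlicate.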
TAAR1 agonist – human TAAR1 agonism. activation, % at 3 µM. actives 0.99% (n = 360,000). Q96RJ0. AID 624467. CHO RD-HGA16 TAAR1, Fluo-8 calcium fluorescence; vehicle wells 0%, saturating PEA agonist 100%;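 active = activation above the mean activation of all test compounds in the run plus 3 SD, cut at about 38% in these data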
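Test system: RD-HGA16 (CHO) cells co-expressing Gα16 and hTAAR1; dosing: one-point dosing at 3 µM (nominal); timing: 17-24 h seeding, 75 min 37 °C dye, 30 min RT; signal: kinetic Fluo-8 calcium fluorescence; read-out basis: % activation relative to PEA EC100 response; controls: DMSO and PEA EC100; replicates: n 1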
OX1R antag-1 – blocks the human orexin 1 receptor | AID 485270 | O43613 | inhibition, % at 6.6 µM | actives 1.8% (n = 330,000) | OX1R-expressing cells, FRET antagonist read-out; in the data active = inhibition mostly above about 38%, no sharp cut-off; inactive = mostly below about 40%;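 also: 0% = agonist challenge alone and 100% = reference antagonist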
OX1R antag-2 – antagonists of human orexin 1 receptor | inhibition, % at 5 µM | actives 0.43% (n = 330,000) | AID 434989 | O43613 | CHO/OX1R cells, Fluo-8 calcium fluorescence, orexin A;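 active = inhibition above its plate's threshold, mean inhibition of all tested compounds on the plate plus 3 SD, cut at about 37% in these data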;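 also: 0% = orexin A challenge wells and 100% = SB-334867-A antagonist wells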
The depositor's hits bear a star; . = no result shown. In the library only some 4.6% were active in any assay of this set; here they are far more common.

SMILES	GPR7 antagonist	TAAR1 antag	CHO parental Ca	TAAR1 agonist	OX1R antag-1	OX1R antag-2
Cc1ccc(C)c(NS(=O)(=O)c2c(C)ccc3nsnc23)c1	-20	6	-14	9	28	-11
O=C(O)C(Cc1ccccc1)N1C(=O)c2c(Cl)c(Cl)c(Cl)c(Cl)c2C1=O (centres undefined)	.	-31	-14	3	12	-17
Cc1cccc(N2CCN(C(=O)Cn3sc4nc(C)cc(C)c4c3=O)CC2C)c1 (centres undefined)	5	.	36*	.	5	40
Cc1cc(C(C)(C)C)oc1C(=O)N(CC(=O)NC1CCCC1)c1c(C)cccc1C	17	30	46*	12	77*	42*
O=C(N/N=C/c1cc2c(cc1Br)OCO2)c1cc2ccccc2o1	-16	6	-16	0	76*	-1
COc1ccc(N2CCN(C(=O)COC(=O)CCOc3ccccc3C)CC2)cc1	.	-15	-18	6	16	-18
O=[N+]([O-])c1cc(NCCO)c(N2CCCCCC2)c2nonc12	-6	-6	-4	1	46*	-21
COc1ccc(N2CCN(C(=O)c3cccc(NS(=O)(=O)c4cccc(F)c4)c3)CC2)cc1	-3	-29	.	1	.	.
CC(C)NC(=O)c1sc2nc3c(c(-c4cccs4)c2c1N)CN(C)CC3	2	-23	-5	1	60*	-25
CC1(C)N=c2ccc([N+](=O)[O-])c(N)c2=[N+]1[O-]	-2	-25	-7	2	75*	3
CC(OC(=O)c1ccc([N+](=O)[O-])s1)C(=O)NC1CCCCC1C (centres undefined)	.	-3	-17	0	38*	-5
Cc1ccc(NC(=S)N(CCCN2CCCC2)Cc2cccn2Cc2ccc(Cl)cc2)cc1Cl	15	-39	-16	11	7	-6
COC(=O)N/N=C/c1ccc([N+](=O)[O-])o1	-19	-7	-7	6	56*	-13
Cn1nnnc1SCc1nnc(-c2ccccc2Br)o1	-11	0	2	16	3	-15
Nn1cc(-c2ccccc2)nc1SCC(=O)NCCN1C(=O)CSC1=O	-10	-9	-29	2	15	-20
COc1c(OC(C)=O)c(=O)n2c3ccccc3c3ccnc1c32	.	1	-12	1	52*	-14
O=c1c2ccccc2sn1-c1cccc(Cl)c1	.	22	.	39*	.	.
O=[N+]([O-])c1ccc(N2CCOCC2)cc1O	10	6	-11	0	42*	-5
CN1C(=O)c2ccc(C(=O)Nc3ccccc3O)cc2C1=O	-8	12	-1	1	41*	-7
O=C(CSc1nnc(-c2ccccc2)n1Cc1ccco1)Nc1ccc2c(c1)OCCO2	18	7	-10	7	48*	-14
C=CC[C@H](CC(=O)N(CCO)Cc1ccccc1)C(=O)NCCOC(=O)[C@@H](CC=C)Cc1ccc(F)cc1	.	17	-12	9	17	4
O=C(COC(=O)c1ccccc1Cc1ccccc1)Nc1ccc(SC(F)F)cc1	0	28	42*	3	26	6
CCOC(=O)C1(Cc2ccc(OC)cc2)CCN(S(C)(=O)=O)CC1	-2	-12	-7	6	16	-16
O=C(Nc1ccccc1)c1snc2c(=O)[nH]cnc12	-1	2	-16	1	74*	-25
CCOC(=O)c1n[nH]n2c1nc(=S)c1ccccc12	-11	5	.	-2	.	.
SMILES	GPR7 antagonist	TAAR1 antag	CHO parental Ca	TAAR1 agonist	OX1R antag-1	OX1R antag-2
CCOC(=O)c1cc2c(=O)n3ccccc3nc2n(CCCOC)c1=NC(C)=O	-4	11	-4	1	51*	-14
Cc1ccc(NC(=O)CC2SC3=NCCN3C2=O)cc1 (centres undefined)	-9	8	33*	2	8	14
Nc1cccc(-n2nnnc2CN2CCOCC2)c1	-10	8	-5	3	13	-6
CC(=O)Nc1cccc(-c2cc(NC(C)=O)c3ncc(-c4cccc(C(F)(F)F)c4)n3c2)c1	.	50*	.	17	.	.
CCCCOc1ccc(Br)cc1CSC(=N)N	75*	73*	.	103*	.	.
O=S(=O)(c1cccc(-c2n[nH]c(=S)n2-c2ccc(OC(F)(F)F)cc2)c1)N1CCOCC1	.	-6	-6	8	9	-6
CN1CCN(C2Cc3ccc(F)cc3Sc3cc(F)c(Cl)cc32)CC1 (centres undefined)	.	7	7	15	7	10
Cc1cc(C)cc(NC(=O)N2CCNC(=O)C2CC(=O)Nc2cc(Cl)ccc2Cl)c1 (centres undefined)	9	1	3	2	11	-9
C[C@@H]1CN([C@H](C)CO)C(=O)CCCn2nncc2CO[C@@H]1CN(C)S(=O)(=O)c1ccccc1C#N	.	-22	.	8	.	.
CCOc1cccc(-c2csc(C3COc4ccccc4O3)n2)c1 (centres undefined)	-12	-4	-16	4	5	-4
CC(C)C[C@@H](CN=[N+]=[N-])N1CCN(Cc2ccccc2)CCC1=O	12	3	-19	3	21	-39
COc1ccc(C(=O)NC2CCCc3c2cnn3-c2cccc(C)c2C)o1 (centres undefined)	-13	24	0	1	68*	12
CCOc1ccc(CCN2C(=O)c3ccc(C(=O)O)cc3C2=O)cc1OCC	13	1	-2	-1	24	-18
CCc1ccc(S(=O)(=O)NCc2csc(C)n2)cc1	23	6	.	0	.	.
COc1ccc(CCC(=O)Nc2ccc(OC)c(S(=O)(=O)N3CCCCC3)c2)cc1OC	.	10	-17	6	7	-16
COc1ccc(Cl)cc1NS(=O)(=O)c1c(C)[nH]c(C)c1C(=O)N1CCCCC1	-2	-11	-26	5	49*	12
COCCNC(=O)c1ccc(N2CC3CC(C2)c2cccc(=O)n2C3)c(NC(=O)c2ccccc2Cl)c1 (centres undefined)	.	-15	.	1	.	.
C/C(=N\NC(=O)c1nnn(-c2nonc2N)c1-c1cccs1)c1ccc(O)cc1	-17	-1	-4	34	9	3
CCOC(=O)CNC(=O)N1CCCC(Cc2ccccc2)(C(=O)OCC)C1 (centres undefined)	-19	-14	-20	2	4	-20
Cc1ccc(NC(=S)NCC(O)c2ccccc2)c(C)c1 (centres undefined)	-7	-2	0	4	4	-3
Cc1ccc(S(=O)(=O)N2[C@@H](CO)CO[C@H]2CC(=O)c2ccccc2)cc1	.	6	.	1	.	.
Cc1nn(-c2ccccc2)c2c1C(O)n1c(nc3ccccc31)S2 (centres undefined)	8	50*	-18	17	21	-21
